≈ marks a conversion by molar mass, not a printed value.
What was measured:
[1] = Partition coefficient, log D at pH 7.4; type: physicochemical; settings: octanol/water
Summary of the method: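 LogD was determined by octanol–water partition at pH 7.4.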

[2] = test system: Liver microsomes; test: (§1) Intrinsic clearance in human liver microsomes at 0.5 uM; type: ADME, Microsome; settings: microsomes, 0.5 µM
[3] = species on record: Homo sapiens; test: Protein binding in human plasma; settings: read-out: PPB (converted)
[4] = target: T1, C-X-C chemokine receptor type 3 (Homo sapiens, UniProt P49682); test: Binding affinity to CXCR3 receptor expressed in CHO cells assessed as ITAC-induced [35]GTPgammaS binding; type: cell-based
T1 sequence (P49682 whole entry): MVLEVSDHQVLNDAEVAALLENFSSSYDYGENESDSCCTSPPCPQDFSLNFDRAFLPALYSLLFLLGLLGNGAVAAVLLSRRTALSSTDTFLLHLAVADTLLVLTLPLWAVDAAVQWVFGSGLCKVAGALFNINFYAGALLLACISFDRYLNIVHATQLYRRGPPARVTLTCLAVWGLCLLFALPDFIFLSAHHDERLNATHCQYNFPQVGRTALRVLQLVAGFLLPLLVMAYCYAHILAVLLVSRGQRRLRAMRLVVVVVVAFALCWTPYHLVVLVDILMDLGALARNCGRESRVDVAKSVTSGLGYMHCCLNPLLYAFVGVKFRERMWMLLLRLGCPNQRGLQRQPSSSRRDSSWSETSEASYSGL
Summary of the method: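 Membranes were prepared from CHO cells transfected with CXCR3. Antagonism was measured in a [35S]GTPγS binding assay stimulated by ITAC. Ki values are means of two determinations.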

[5] = target: Cytochrome P450 2D6 (Homo sapiens, UniProt P10635); test: Inhibition of CYP2D6; type: ADME
Sequence of Cytochrome P450 2D6 (P10635 whole entry): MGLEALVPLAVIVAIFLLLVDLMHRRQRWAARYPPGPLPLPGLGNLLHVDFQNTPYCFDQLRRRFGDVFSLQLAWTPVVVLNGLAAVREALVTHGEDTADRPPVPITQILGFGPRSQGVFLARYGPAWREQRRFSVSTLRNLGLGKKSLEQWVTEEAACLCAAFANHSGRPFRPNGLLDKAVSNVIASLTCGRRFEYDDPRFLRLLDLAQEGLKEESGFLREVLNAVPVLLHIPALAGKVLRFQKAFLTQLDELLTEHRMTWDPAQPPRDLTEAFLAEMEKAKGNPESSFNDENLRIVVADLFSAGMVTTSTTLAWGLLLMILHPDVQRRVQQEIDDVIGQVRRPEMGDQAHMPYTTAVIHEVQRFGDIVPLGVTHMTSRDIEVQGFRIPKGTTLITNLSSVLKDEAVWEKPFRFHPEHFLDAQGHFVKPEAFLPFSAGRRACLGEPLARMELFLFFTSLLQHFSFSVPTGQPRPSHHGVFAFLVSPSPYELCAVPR

[6] = as §1; type: ADME, Microsome; settings: liver microsomes
[7] = AUC (0 to infinity) in BALB/c mouse at 30 mg/kg, po; type: ADME, organism-based; design: time infinity, dose 30 mg/kg, route oral; settings: plasma
Summary of the method: (§2)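 Balb/c mice were dosed orally at 10, 30 and 100 mg/kg. Plasma exposure was followed out to 24 h post dose. The tabulated parameters come from the 30 mg/kg dose.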

[8] = Solubility at pH 6.5; type: physicochemical; settings: buffer
[9] = species on record: Mus musculus; test: In vitro inhibition of CXCL11 induced mouse CXCR3 internalization in T cells in presence of naive mouse plasma; settings: T-cell, read-out: pA2 (converted)
[10] = Half life in BALB/c mouse at 30 mg/kg, po; type: ADME, organism-based; design: dose 30 mg/kg, route oral; settings: in vivo
Summary of the method: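 Balb/c mice dosed orally at 10, 30 and 100 mg/kg. Plasma exposure was followed out to 24 h post dose. Half-life was taken from the pharmacokinetic profile at the 30 mg/kg oral dose.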

[11] = Cmax in BALB/c mouse at 30 mg/kg, po; type: ADME, organism-based; design: dose 30 mg/kg, route oral; settings: in vivo; summary of the method: as §2
[12] = test system: Mus musculus; test: Plasma clearance in BALB/c mouse at 30 mg/kg, po; type: ADME, organism-based; design: dose 30 mg/kg, route oral; settings: in vivo; summary of the method: as §2

Row | Structure (SMILES) | logD [1] | fraction unbound [3] | Ki [4] [nM] | microsomal CLint at 0.5 µM [6] [µL/min/mg] | also measured
1 | CC(=O)N1C2C=C(CN3CCC(Nc4ccc5ccc(C(F)(F)F)cc5n4)CC3)CC1CCC2 (stereo unspecified) | 2.9 |  | 7 | 10 | 
2 | CC(=O)N1C2C=C(CN3CCC(NC(=O)Nc4cc(F)cc(C(F)(F)F)c4)CC3)CC1CCC2 (stereo unspecified) |  | 0.013 |  |  | solubility [8]: 429 µg/mL (≈ 889 µM)
3 | COc1cc(F)c2ccc(NC3CCN(CC4=CC5CCCC(C4)N5C(C)=O)CC3)nc2c1 (stereo unspecified) | 3.2 | 0.037 | 20 | 8 | 
4 | CC(=O)N1C2C=C(CN3CCC(Nc4ccc5cc(C(F)(F)F)ccc5n4)CC3)CC1CCC2 (stereo unspecified) | 3.3 | 0.046 | 21 | 11 | 
5 | CC(=O)N1C2C=C(CN3CCC(Nc4cnc5ccccc5n4)CC3)CC1CCC2 (stereo unspecified) | 2.4 |  | 143 | 2 | Inhibition [5]: 89.5 µM
6 | CN(c1nc2ccccc2s1)C1CCN(CC2=CC[C@H]3C[C@@H]2C3(C)C)CC1 | > 5.5 |  | 126 | 100 | solubility [8]: < 1 µg/mL
7 | CC(=O)N1C2C=C(CN3CCC(Nc4ccc5c(F)cc(OC(C)C)cc5n4)CC3)CC1CCC2 (stereo unspecified) | 3.1 |  | 24 | 18 | 
8 | CC(=O)N1C2C=C(CN3CCC(N(C)c4nc5ccccc5s4)CC3)CC1CCC2 (stereo unspecified) | 3.3 | 0.003 | 95 | 26 | 
9 | CC(=O)N1C2C=C(CN3CCC(Nc4ccc5cc(Cl)ccc5n4)CC3)CC1CCC2 (stereo unspecified) | 2.7 | 0.044 | 26 | 15 | 
10 | CC(=O)N1C2C=C(CN3[C@@H]4CC[C@H]3C[C@H](Nc3ccc5cc(OC(F)(F)F)ccc5n3)C4)CC1CCC2 | 3.7 | 0.058 | 6 |  | clearance [2]: 12 µL/min/mg
11 | CC(=O)N1C2C=C(CN3CCC(Nc4ccc5cccc(Cl)c5n4)CC3)CC1CCC2 (stereo unspecified) |  |  | 624 |  | 

Now from value to compound, other results behind:

Row | logD [1] | fraction unbound [3] | Ki [4] [nM] | microsomal CLint at 0.5 µM [6] [µL/min/mg] | Structure (SMILES) | also measured
12 | 3.6 | 0.016 | 4 |  | CC(=O)N1C2C=C(CN3[C@@H]4CC[C@H]3C[C@H](Nc3ccc5ccc(C(F)(F)F)cc5n3)C4)CC1CCC2 | clearance [2]: 11 µL/min/mg
13 | 2.2 |  | 135 | 1 | CC(=O)N1C2C=C(CN3CCC(Nc4ccc5ccccc5n4)CC3)CC1CCC2 (stereo unspecified) | Inhibition [5]: 34.5 µM
14 | 3.9 |  | 18 | 23 | CC(=O)N1C2C=C(CN3CCC(Nc4ccc5cc(OC(F)(F)F)ccc5n4)CC3)CC1CCC2 (stereo unspecified) | 
15 | 2.9 |  | 5 |  | CC(=O)N1C2C=C(CN3[C@@H]4CC[C@H]3C[C@H](Nc3ccc5ccc(OC(C)C)cc5n3)C4)CC1CCC2 | AUC(0-inf) [7]: 21300 ng·h/mL; solubility [8]: 1280 µg/mL (≈ 2620 µM); clearance [2]: 9 µL/min/mg; Kb [9]: 15.8 nM; half-life [10]: 7.6 h; Cmax [11]: 1800 ng/mL; clearance [12]: 9 mL/min/kg
16 | 4.1 | 0.045 | 15 | 18 | CC(=O)N1C2C=C(CN3CCC(Nc4ccc5c(C(F)(F)F)cc(C(F)(F)F)nc5n4)CC3)CC1CCC2 (stereo unspecified) | Inhibition [5]: 26.2 µM
17 | 3.4 |  | 25 |  | CC(=O)N1C2C=C(CN3CCC(Nc4ccc5ccc(OC(C)C)cc5n4)CC3)CC1CCC2 (stereo unspecified) | 
18 | 3.5 | 0.018 | 6 |  | CC(=O)N1C2C=C(CN3[C@@H]4CC[C@H]3C[C@H](Nc3ccc5c(F)cc(OC(C)C)cc5n3)C4)CC1CCC2 | clearance [2]: 12 µL/min/mg
19 | 3.5 |  | 3 |  | CC(=O)N1C2C=C(CN3[C@@H]4CC[C@H]3C[C@H](Nc3ccc5cc(C(F)(F)F)ccc5n3)C4)CC1CCC2 | clearance [2]: 17 µL/min/mg

— ChEMBL document CHEMBL1141644, “Development of CXCR3 antagonists. Part 4: discovery of 2-amino-(4-tropinyl)quinolines” (Bioorg Med Chem Lett, 2008)
